Measurements: publication PMC3941648 (Protein and peptide letters, 2014)
Entries after “also recorded” stand apart in the source; their conditions may differ. *: point of attachment. FITC = O=C1OC2(c3ccc(O)cc3Oc3cc(O)ccc32)c2ccc(NC(=S)*)cc21; Biotin = O=C1N[C@H]2[C@H](CS[C@H]2CCCCC(=O)*)N1; Ahx = NCCCCCC(=O)O

Assays:
Type in all cases: cell-based, Chinese hamster
[1] = system: pgs A-745 cells; experiment: Cellular uptake of peptide-horseradish peroxidase; settings: pgs A-745 cells lacking surface GAGs; 240 ng/ml complex, 30 min, 37°C; TMB substrate, 405 nm; n=3
[2] = system: wild-type CHO K1 cells; experiment: Cellular uptake of FITC-labeled peptides, flow cytometry and confocal microscopy; settings: as stated in the abstract; cell type not stated
In short: (§1)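 CHO K1 wild-type and GAG-deficient mutants were grown in DMEM/F12 with 10% FBS at 37 °C. At ~75% confluence (48 h after seeding), cells were exposed to 20 μM FITC-labelled peptide for 2 h at 37 °C, then trypsinised, washed and analysed by flow cytometry. Dead cells (7-AAD-positive) were gated out, ≥5,000 events were collected and uptake was expressed relative to wild-type. Confocal imaging used a ~0.40 micron mid Z-section. Triplicates, mean ± S.D., t test.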

[3] = system: pgs C-605 cells (sulfate transporter-defective CHO K1 mutant); experiment: Cellular uptake of FITC-labeled peptides, flow cytometry; settings: 20 μM FITC-labeled peptide, 2 h, 37°C
In short: (§2)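 Mutant and wild-type CHO K1 cells were seeded 48 h before use and treated at ~75% confluence with 20 μM FITC-labelled peptide in DMEM/F12 for 2 h at 37 °C. Cells were washed, trypsinised for 5 min and resuspended at 2×10⁶ cells/ml. 7-AAD (0.5 ng/μl final) excluded dead cells. Fluorescence was read with 488-nm excitation on ≥5,000 live events and compared with wild-type. Triplicates, mean ± S.D.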

[4] = system: pgs F-17 cells (2-O-sulfation-defective CHO K1 mutant); experiment: as above; settings: 20 μM FITC-labeled peptide, 2 h, 37°C
In short: as §2

[5] = system: pgs D-677 cells (heparan sulfate-defective CHO K1 mutant); experiment: Cellular uptake of FITC-labeled peptides, flow cytometry and confocal microscopy; settings: deduced from uptake in pgs D-677 versus wt CHO K1; 20 μM, 2 h, 37°C
In short: as §1

{Biotin-Ahx}-KKGFYKKKQCRPSKGRKRGFCWAVDKYG-NH2 (cysteine pairing not given here) [KG-28]
Uptake of complex into cells (peroxidase activity of cell extracts) [1]: abolished

{FITC-Ahx}-KKGFYKKK-NH2 [KK-8]
Uptake activity retained within KW-22 (abstract) [2]: no uptake activity

{FITC-Ahx}-KKGFYKKKQCRPSKGRKRGFCW-NH2 (cysteine pairing not given here) [KW-22]
Cellular fluorescence (uptake) compared with wt CHO K1 [3]: comparable with that of the wt cells | Cellular uptake compared with wt CHO K1 [4]: comparable to that in wt cells; also recorded: barely affected | Contribution of heparan sulfate to total uptake [5]: ~ 38%
